The values below come from publication PMC3008401 (The Journal of infectious diseases, 2010).

Where a name gives a salt, the structure may show the parent alone. Read-outs that look alike come from different tables or passages of the source.

For data set [1], the system named is genotype 1b replicon cells. The note with it: read-out: CC50 Measured by others (1b genotype); cited from earlier work.
The format of data set [2] is cell-based. The note with it: human. An outline of the steps:
(§1)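 Huh-7.5 cells electroporated with in vitro transcribed luciferase replicon RNA (genotype 1b Bart79I-luc for line 1; full-length genotype 2a FL-J6/JFH-5′C19Rluc2AUbi for line 2). Seeded at ~2–3×10^4 cells/well, medium changed at 24 h then daily, serial compound dilutions, 4 replicates. At 72 h: 10% alamarBlue, 2 h at 37°C, fluorescence read. Normalized to untreated or DMSO controls. Mean ± SD.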

The format of data set [3] is cell-based. The note with it: human. The method, boiled down:
as §1
This is another data set of the same source.

The next data set deals with HCV J6-JFH (genotype 2a). It counts as cell-based, Hepatitis C virus. The note with it: SCH503034 alone at 2.5μM, 72hr.
For data set [4] the following is noted: estimated from preclinical animal data; cited from earlier work.

On to `CNC(=O)c1c(-c2ccc(F)cc2)oc2cc(N(CCO)S(C)(=O)=O)c(C3CC3)cc12` [HCV-796], for which the CC50 in data set [1] was greater than 100 µM. As to `CC(C)(C)OC(=O)N[C@H]1CCCCC/C=C\[C@@H]2C[C@@]2(C(=O)NS(=O)(=O)C2CC2)NC(=O)[C@@H]2C[C@@H](OC(=O)N3Cc4cccc(F)c4C3)CN2C1=O` [ITMN-191], the CC50 in data set [1] is greater than 50 µM. In the case of `CC(C)[C@H](N)C(=O)O[C@@H]1[C@@H](CO)O[C@@H](n2ccc(N)nc2=O)[C@]1(C)O` [NM-283, valopicitabine], the CC50 in data set [1] is greater than 100 µM. The compound `NC(=O)c1ncn([C@@H]2O[C@H](CO)[C@@H](O)[C@H]2O)n1` [Ribavirin] registered a CC50 at 72 h in data set [2] greater than 100 µM. In the case of `CC(C)(C)NC(=O)N[C@H](C(=O)N1C[C@H]2[C@@H]([C@H]1C(=O)NC(CC1CCC1)C(=O)C(N)=O)C2(C)C)C(C)(C)C` (stereo partly drawn) [SCH-503034, Boceprevir], the CC50 in data set [1] was greater than 100 µM. Besides, the 50% cytotoxic concentration (CC50) at 72 h in data set [3] and in data set [2] was greater than 100 µM in each case. Besides, the “decrease of viral replication” value with HCV J6-JFH (genotype 2a) is reported as ~ 1 log.

For `CCC[C@H](NC(=O)[C@@H]1[C@H]2CCC[C@H]2CN1C(=O)[C@@H](NC(=O)[C@@H](NC(=O)c1cnccn1)C1CCCCC1)C(C)(C)C)C(=O)C(=O)NC1CC1` [VX-950, Telaprevir], the CC50 in data set [1] is 26.7 to 82 µM. For `Clc1ccc(Cn2c(CN3CCCC3)nc3ccccc32)cc1` [clemizole, clemizole hydrochloride], the “no observed adverse events level (NOAEL)” value in data set [4] is listed as 100 mg/kg/day. The CC50 at 72 h in data set [3] stood at 40 ± 5 µM; in data set [2], 35 ± 0.5 µM.
